Among the data in ChEMBL document CHEMBL2157921, “Identification of novel 3,5-diarylpyrazoline derivatives containing salicylamide moiety as potential anti-melanoma agents” (Bioorg Med Chem Lett, 2012) are GI50 and IC50 values, retold here.

A short description of assay [1]: Antiproliferative activity against human WM266.4 cells expressing BRAF V600E mutant after 24 hrs by MTT assay. In kind it is functional. As to conditions: WM 266-4, 24 h.
Assay [2] is described as follows: Inhibition of mouse full length GST-tagged BRAF V600E mutant using MEK1 as substrate incubated for 1 hr prior to substrate addition measured after 25 min by gel electrophoresis. Summed up:
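Kinase activity was read out as BRAF V600E-mediated phosphorylation of MEK. Results are given as IC50 values.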

Assay [3] deals with Epidermal growth factor receptor (Homo sapiens, UniProt P00533). Nature of the assay: Inhibition of EGFR.
Sequence of Epidermal growth factor receptor (P00533 whole entry): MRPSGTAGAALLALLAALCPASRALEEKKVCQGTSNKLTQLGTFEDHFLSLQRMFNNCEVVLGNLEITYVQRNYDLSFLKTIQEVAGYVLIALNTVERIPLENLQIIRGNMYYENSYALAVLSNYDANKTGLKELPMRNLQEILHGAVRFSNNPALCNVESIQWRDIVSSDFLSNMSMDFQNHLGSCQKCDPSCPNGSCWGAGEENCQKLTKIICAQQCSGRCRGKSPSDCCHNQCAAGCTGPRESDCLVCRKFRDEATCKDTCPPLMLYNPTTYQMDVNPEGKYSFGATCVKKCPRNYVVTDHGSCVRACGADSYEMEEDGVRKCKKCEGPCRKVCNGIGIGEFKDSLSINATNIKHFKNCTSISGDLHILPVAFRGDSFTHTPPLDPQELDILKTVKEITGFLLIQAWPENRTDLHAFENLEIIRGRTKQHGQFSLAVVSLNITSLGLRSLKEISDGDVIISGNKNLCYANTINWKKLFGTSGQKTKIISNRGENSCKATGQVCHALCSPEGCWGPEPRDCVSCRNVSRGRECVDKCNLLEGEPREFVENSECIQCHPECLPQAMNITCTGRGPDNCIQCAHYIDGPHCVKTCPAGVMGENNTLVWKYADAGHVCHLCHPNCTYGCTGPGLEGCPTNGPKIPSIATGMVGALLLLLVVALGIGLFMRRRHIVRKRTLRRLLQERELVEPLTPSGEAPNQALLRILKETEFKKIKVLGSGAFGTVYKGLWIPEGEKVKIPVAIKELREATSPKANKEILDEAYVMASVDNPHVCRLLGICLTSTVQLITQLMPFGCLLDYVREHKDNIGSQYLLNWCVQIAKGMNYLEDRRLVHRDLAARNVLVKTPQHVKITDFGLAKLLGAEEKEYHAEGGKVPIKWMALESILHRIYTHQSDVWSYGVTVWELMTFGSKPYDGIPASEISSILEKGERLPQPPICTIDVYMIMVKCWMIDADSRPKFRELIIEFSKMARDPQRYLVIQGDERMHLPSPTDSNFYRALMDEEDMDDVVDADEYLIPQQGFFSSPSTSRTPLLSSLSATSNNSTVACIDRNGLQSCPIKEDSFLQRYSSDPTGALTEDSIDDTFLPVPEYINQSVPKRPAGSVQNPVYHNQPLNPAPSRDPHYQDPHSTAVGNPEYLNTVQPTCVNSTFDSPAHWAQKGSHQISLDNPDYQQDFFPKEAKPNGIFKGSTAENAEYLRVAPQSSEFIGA
The next assay concerns the target T1, Aurora kinase A (Homo sapiens, UniProt O14965).
T1 sequence (O14965 whole entry): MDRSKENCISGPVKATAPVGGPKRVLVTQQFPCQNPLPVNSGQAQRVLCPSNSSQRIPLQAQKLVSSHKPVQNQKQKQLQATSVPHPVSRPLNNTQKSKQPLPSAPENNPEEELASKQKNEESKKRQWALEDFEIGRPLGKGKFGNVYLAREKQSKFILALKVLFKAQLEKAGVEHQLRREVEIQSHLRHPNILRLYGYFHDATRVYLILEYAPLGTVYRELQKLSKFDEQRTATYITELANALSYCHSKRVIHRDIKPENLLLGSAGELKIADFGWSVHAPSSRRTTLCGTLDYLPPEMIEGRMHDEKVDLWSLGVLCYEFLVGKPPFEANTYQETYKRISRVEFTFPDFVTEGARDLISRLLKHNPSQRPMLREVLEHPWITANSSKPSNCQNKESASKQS
Nature of the assay: Inhibition of human recombinant Aurora A kinase using PLK as substrate incubated for 15 mins prior to substrate addition measured after 60 mins by immunofluorescence method.

Assay [4] has as its target Serine/threonine-protein kinase B-raf (Homo sapiens, UniProt P15056, V600E). Nature of the assay: Inhibition of BRAF V600E mutant in human WM266.4 cells assessed as inhibition of ERK1/2 phosphorylation by ELISA. In kind it is cell-based. For orientation: In an ELISA, binding on a coated surface is turned into a signal by an enzyme label.
A short description of assay [5]: Antiproliferative activity against human WM1361 cells expressing wild type BRAF after 24 hrs by MTT assay. The note with it: WM1361, 24 h. In kind it is functional, cell-based. (Tetrazolium dyes change colour on reduction, which living cells bring about.)
Assay [6] addresses Receptor tyrosine-protein kinase erbB-2 (Homo sapiens, UniProt P04626). Nature of the assay: Inhibition of HER2.
A short description of assay [7]: Inhibition of bovine FAK isolated from brain after 20 mins by turbidimetric analysis. Further details: species or system Bos taurus.
For assay [8], the target named is Vascular endothelial growth factor receptor 2 (Homo sapiens, UniProt P35968). Description: Inhibition of VEGFR2 using gastrin as substrate after 60 mins by immunofluorescence method.
Sequence of Vascular endothelial growth factor receptor 2 (P35968 whole entry): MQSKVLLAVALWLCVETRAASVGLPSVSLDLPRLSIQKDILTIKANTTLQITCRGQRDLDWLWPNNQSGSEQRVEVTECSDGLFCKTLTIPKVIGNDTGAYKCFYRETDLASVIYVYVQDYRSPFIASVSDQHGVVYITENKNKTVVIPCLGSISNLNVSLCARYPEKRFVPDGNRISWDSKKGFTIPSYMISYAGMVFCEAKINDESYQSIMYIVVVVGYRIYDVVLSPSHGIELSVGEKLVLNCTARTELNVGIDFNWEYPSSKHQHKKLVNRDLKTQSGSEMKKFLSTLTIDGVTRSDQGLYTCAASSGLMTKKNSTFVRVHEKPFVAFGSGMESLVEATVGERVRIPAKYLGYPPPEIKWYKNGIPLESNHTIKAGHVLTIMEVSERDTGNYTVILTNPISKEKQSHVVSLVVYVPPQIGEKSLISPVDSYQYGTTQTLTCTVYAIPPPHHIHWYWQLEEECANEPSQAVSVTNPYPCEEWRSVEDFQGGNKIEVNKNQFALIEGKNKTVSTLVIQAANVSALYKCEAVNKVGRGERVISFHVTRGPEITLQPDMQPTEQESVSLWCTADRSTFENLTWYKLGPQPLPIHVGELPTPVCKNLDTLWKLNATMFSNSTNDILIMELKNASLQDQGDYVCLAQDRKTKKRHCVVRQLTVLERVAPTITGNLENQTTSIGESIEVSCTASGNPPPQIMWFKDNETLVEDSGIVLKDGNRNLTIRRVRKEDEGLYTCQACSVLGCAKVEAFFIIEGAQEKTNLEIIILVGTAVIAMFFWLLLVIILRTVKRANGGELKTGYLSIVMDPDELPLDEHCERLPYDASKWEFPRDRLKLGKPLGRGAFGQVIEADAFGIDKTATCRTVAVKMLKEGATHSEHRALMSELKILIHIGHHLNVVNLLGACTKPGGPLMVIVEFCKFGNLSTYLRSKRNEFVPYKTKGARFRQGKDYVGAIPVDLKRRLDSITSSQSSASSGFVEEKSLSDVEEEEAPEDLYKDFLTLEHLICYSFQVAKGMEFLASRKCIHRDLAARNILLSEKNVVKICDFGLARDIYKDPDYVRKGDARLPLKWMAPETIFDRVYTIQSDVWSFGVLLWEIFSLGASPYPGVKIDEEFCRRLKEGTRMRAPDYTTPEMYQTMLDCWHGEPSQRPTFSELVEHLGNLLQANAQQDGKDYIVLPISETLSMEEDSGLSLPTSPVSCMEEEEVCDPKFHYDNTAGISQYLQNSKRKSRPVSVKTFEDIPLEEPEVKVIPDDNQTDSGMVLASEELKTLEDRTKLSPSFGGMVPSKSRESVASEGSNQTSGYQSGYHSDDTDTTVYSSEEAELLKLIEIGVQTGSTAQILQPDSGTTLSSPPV

Sequence of Receptor tyrosine-protein kinase erbB-2 (P04626 whole entry): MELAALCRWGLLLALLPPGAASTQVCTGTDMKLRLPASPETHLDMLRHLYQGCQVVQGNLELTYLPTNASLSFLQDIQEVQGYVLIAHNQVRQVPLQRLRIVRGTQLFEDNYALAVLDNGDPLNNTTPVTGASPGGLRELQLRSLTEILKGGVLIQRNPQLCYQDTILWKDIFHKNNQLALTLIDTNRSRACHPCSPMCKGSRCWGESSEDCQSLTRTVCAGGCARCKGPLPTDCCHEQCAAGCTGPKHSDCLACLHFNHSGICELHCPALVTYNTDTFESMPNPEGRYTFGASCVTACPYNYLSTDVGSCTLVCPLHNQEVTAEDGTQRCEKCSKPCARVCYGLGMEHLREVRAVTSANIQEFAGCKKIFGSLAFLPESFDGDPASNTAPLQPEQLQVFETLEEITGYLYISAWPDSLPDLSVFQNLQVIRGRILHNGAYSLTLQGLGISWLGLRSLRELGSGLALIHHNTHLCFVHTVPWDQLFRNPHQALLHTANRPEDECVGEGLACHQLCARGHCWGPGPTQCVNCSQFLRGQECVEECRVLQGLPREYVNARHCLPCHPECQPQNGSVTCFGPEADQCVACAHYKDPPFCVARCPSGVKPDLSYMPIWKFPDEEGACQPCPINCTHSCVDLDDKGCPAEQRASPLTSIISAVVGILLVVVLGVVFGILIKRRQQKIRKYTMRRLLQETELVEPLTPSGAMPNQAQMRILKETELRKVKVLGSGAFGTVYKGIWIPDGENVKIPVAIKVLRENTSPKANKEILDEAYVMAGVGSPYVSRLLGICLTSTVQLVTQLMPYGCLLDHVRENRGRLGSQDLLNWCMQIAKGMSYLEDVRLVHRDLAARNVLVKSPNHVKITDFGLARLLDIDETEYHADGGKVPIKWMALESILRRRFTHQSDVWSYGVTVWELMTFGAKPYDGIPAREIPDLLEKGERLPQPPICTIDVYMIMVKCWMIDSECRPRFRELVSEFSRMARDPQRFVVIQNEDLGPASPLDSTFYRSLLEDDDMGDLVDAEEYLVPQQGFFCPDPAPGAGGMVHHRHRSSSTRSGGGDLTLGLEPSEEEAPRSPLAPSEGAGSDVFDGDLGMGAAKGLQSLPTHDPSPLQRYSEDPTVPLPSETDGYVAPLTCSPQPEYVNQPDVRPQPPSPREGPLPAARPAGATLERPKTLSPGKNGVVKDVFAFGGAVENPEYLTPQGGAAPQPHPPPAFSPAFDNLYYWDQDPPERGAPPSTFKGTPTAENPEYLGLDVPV
Sequence of Serine/threonine-protein kinase B-raf (P15056 2-766 V600E limits assumed): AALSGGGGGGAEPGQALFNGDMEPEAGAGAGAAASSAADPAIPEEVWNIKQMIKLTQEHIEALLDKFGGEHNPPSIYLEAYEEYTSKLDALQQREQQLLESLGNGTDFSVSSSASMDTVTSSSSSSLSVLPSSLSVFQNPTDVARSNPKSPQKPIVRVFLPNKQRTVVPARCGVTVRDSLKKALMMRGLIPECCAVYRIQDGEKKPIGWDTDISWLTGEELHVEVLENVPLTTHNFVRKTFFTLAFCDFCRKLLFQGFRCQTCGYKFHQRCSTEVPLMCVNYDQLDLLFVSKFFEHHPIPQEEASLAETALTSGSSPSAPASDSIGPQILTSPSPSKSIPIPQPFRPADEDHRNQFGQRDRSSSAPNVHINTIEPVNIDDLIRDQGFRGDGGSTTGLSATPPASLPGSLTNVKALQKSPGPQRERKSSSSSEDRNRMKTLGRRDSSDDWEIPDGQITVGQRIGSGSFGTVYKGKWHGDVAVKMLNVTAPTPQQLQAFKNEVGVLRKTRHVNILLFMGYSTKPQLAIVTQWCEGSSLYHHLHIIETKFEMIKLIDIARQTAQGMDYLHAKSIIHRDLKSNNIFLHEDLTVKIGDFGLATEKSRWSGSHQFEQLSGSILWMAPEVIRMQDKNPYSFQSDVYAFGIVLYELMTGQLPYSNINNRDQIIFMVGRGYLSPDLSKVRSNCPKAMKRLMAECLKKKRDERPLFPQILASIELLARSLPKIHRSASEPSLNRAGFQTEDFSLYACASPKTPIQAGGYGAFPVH

As a reminder, the GI50 is the concentration at which growth is held to half of that of the control. Usually IC50 stands for the midpoint of a concentration-inhibition curve. Molecule `COc1ccc(C2=NN(C(=O)c3ccc(Cl)cc3O)C(c3ccc(OCc4ccccc4)cc3)C2)cc1` (centres undefined) came in with a 50% growth inhibitory concentration (GI50) in assay [1] of 7.89 µM. The molecule further registered a half-inhibitory concentration (IC50) in [2] of 5.01 µM.

As for `COc1ccc(C2=NN(C(=O)c3cc(OC)ccc3O)C(c3ccc(Br)cc3)C2)cc1` (centres undefined), in assay [1], growth was halved (GI50) at 12.9 µM. In addition, 6.94 µM corresponded to half-maximal inhibition in [2] (IC50).

As for `COc1ccc(C2=NN(C(=O)c3cc(Cl)ccc3O)C(c3ccc(Cl)cc3)C2)cc1` (centres undefined), growth in [1] was halved (GI50) at 1.52 µM. Also, the IC50 in assay [2] came out at 0.57 µM.

In the case of `COc1ccc(C2=NN(C(=O)c3ccc(Cl)cc3O)C(c3ccc(Cl)cc3)C2)cc1` (centres undefined), the IC50 in assay [3] was 10.5 µM; at Aurora kinase A it was greater than 25 µM; in [2] it was 0.16 µM; in assay [4], 0.81 µM; in assay [6], greater than 25 µM; in [7], greater than 25 µM. For the same molecule, in [8], the IC50 was greater than 25 µM. The GI50 in assay [1] turned out to be 0.24 µM; in assay [5], 12.1 µM.

With `COc1ccc(C2=NN(C(=O)c3cc(Br)ccc3O)C(c3ccc(Cl)cc3)C2)cc1` (centres undefined), it took 2.39 µM to inhibit growth in [1] by half (GI50). Moreover, it took 1.21 µM to reach half-maximal inhibition in [2] (IC50).

In [1], `COc1ccc(C2=NN(C(=O)c3cc(I)ccc3O)C(c3ccc(Cl)cc3)C2)cc1` (centres undefined) gave a 50% growth inhibitory concentration (GI50) of 3.27 µM. In addition, in assay [2], the 50% inhibitory concentration (IC50) was found to be 1.3 µM.

The molecule `COc1ccc(C2=NN(C(=O)c3cc(OC)ccc3O)C(c3ccc(Cl)cc3)C2)cc1` (centres undefined) showed a 50% growth inhibitory concentration (GI50) in [1] of 5.04 µM. Further, the IC50 in assay [2] turned out to be 3.72 µM.

With `COc1ccc(C2=NN(C(=O)c3cc(Cl)ccc3O)C(c3ccc(OCc4ccccc4)cc3)C2)cc1` (centres undefined), in [1], halving of growth (GI50) required 12.9 µM. Also, the half-maximal inhibitory concentration (IC50) in [2] turned out to be 5.69 µM.

The molecule `COc1ccc(C2=NN(C(=O)c3cc(Br)ccc3O)C(c3ccc(OCc4ccccc4)cc3)C2)cc1` (centres undefined) showed a 50% growth inhibitory concentration (GI50) in assay [1] of 12.9 µM. In assay [2], this molecule registered an IC50 of 7.22 µM.

On to `COc1ccc(C2=NN(C(=O)c3cc(I)ccc3O)C(c3ccc(OCc4ccccc4)cc3)C2)cc1` (centres undefined), for which the GI50 in assay [1] came to 13 µM. For the same molecule, in assay [2], the midpoint of inhibition, the IC50, lay at 5.9 µM.

`COc1ccc(C2=NN(C(=O)c3cc(OC)ccc3O)C(c3ccc(OCc4ccccc4)cc3)C2)cc1` (centres undefined): in [1], the 50% growth inhibitory concentration (GI50) is 13.9 µM. This molecule returned a concentration for half-maximal inhibition (IC50) in assay [2] of 10.3 µM.

In turn, `COc1ccc(C2=NN(C(=O)c3cc(Cl)ccc3O)C(c3ccc(OC)cc3)C2)cc1` (centres undefined) came in with a GI50 in [1] of 12.6 µM. In addition, in assay [2], the IC50 is 9.3 µM.

The molecule `COc1ccc(C2=NN(C(=O)c3ccc(Cl)cc3O)C(c3ccc(OC)cc3)C2)cc1` (centres undefined) displayed a GI50 in assay [1] of 13.3 µM. The half-inhibitory concentration (IC50) in assay [2] worked out at 7.04 µM.

The molecule `COc1ccc(C2=NN(C(=O)c3cc(Br)ccc3O)C(c3ccc(OC)cc3)C2)cc1` (centres undefined) returned a GI50 in assay [1] of 18.4 µM. Besides, in assay [2], the IC50 came out at 4.92 µM.

As to `COc1ccc(C2=NN(C(=O)c3cc(I)ccc3O)C(c3ccc(OC)cc3)C2)cc1` (centres undefined), in [1], the concentration for 50% growth inhibition (GI50) stood at 15.6 µM. Also, in assay [2], the 50% inhibitory concentration (IC50) amounted to 13.3 µM.

In assay [1], `COc1ccc(C2=NN(C(=O)c3cc(OC)ccc3O)C(c3ccc(OC)cc3)C2)cc1` (centres undefined) came in with a GI50 greater than 20 µM. The molecule also had an IC50 in assay [2] of 8.38 µM.

Turning to `COc1ccc(C2=NN(C(=O)c3cc(Cl)ccc3O)C(c3ccc(Br)cc3)C2)cc1` (centres undefined), the GI50 in assay [1] came out at 3.48 µM. The molecule further had a half-inhibitory concentration (IC50) in assay [2] of 2.51 µM.

In the case of `COc1ccc(C2=NN(C(=O)c3ccc(Cl)cc3O)C(c3ccc(Br)cc3)C2)cc1` (centres undefined), the GI50 in assay [1] is 2.89 µM. In assay [2], this molecule showed an IC50 of 1.38 µM.

In [1], `COc1ccc(C2=NN(C(=O)c3cc(Br)ccc3O)C(c3ccc(Br)cc3)C2)cc1` (centres undefined) yielded a GI50 of 7.4 µM. This molecule also showed a half-inhibitory concentration (IC50) in [2] of 3.69 µM.

Turning to `COc1ccc(C2=NN(C(=O)c3cc(I)ccc3O)C(c3ccc(Br)cc3)C2)cc1` (centres undefined), in [1], the GI50 was 7.35 µM. Moreover, in assay [2], the 50% inhibitory concentration (IC50) was determined as 4.1 µM.

With `CNC(=O)c1cc(Oc2ccc(NC(=O)Nc3ccc(Cl)c(C(F)(F)F)c3)cc2)ccn1` [SORAFENIB], in assay [1], the GI50 came to 8.1 µM. Moreover, the IC50 in assay [2] came to 0.06 µM.
